ChEMBL document CHEMBL4152256, “Structure-activity relationship of new antimalarial 1-aryl-3-susbtituted propanol derivatives: Synthesis, preliminary toxicity profiling, parasite life cycle stage studies, target exploration, and targeted delivery” (Eur J Med Chem, 2018)

How the values were obtained:
Plasmodium falciparum = assay: Antiplasmodial activity against chloroquine-sensitive Plasmodium falciparum 3D7 by [3H]-hypoxanthine incorporation assay; type: functional, organism-based; conditions: Plasmodium falciparum, 3D7
How it was run: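 Blood-stage P. falciparum 3D7 and FCR-3 were tested by a modified [3H]-hypoxanthine incorporation assay. Chloroquine was the reference in all runs.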

[1] = Genotoxicity in Salmonella typhimurium TA1535 harboring pSK1002 assessed as umu gene induction at 0.063 mg/ml in presence of Sprague-Dawley rat liver S9 fraction after by SOS/umu assay relative to control; type: toxicity, organism-based; conditions: salmonella enterica subsp. enterica serovar typhimurium, read-out: FC
[2] = Genotoxicity in Salmonella typhimurium TA1535 harboring pSK1002 assessed as survival at 0.031 mg/ml in absence of Sprague-Dawley rat liver S9 fraction after by SOS/umu assay relative to control; type: toxicity, organism-based; conditions: salmonella enterica subsp. enterica serovar typhimurium, read-out: Survival
[3] = Genotoxicity in Salmonella typhimurium TA1535 harboring pSK1002 assessed as survival at 0.063 mg/ml in presence of Sprague-Dawley rat liver S9 fraction after by SOS/umu assay relative to control; type: toxicity, organism-based; conditions: salmonella enterica subsp. enterica serovar typhimurium, read-out: Survival
[4] = Genotoxicity in Salmonella typhimurium TA1535 harboring pSK1002 assessed as umu gene induction at 0.016 mg/ml in presence of Sprague-Dawley rat liver S9 fraction after by SOS/umu assay relative to control; type: toxicity, organism-based; conditions: salmonella enterica subsp. enterica serovar typhimurium, read-out: FC
[5] = Selectivity index, ratio of CC50 for human HepG2A16 cells by MTT assay to IC50 for multidrug-resistant Plasmodium falciparum FCR-3; type: toxicity; conditions: HepG2A16 cells, read-out: Ratio CC50/IC50
How it was run: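 HepG2-A16 human hepatoma cells were tested by MTT viability assay to give CC50. Blood-stage activity was measured against the multidrug-resistant P. falciparum FCR-3 strain by [3H]-hypoxanthine incorporation to give IC50. SI = CC50 HepG2 / FCR-3 IC50.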

[6] = Genotoxicity in Salmonella typhimurium TA1535 harboring pSK1002 assessed as umu gene induction at 0.004 mg/ml in presence of Sprague-Dawley rat liver S9 fraction after by SOS/umu assay relative to control; type: toxicity, organism-based; conditions: salmonella enterica subsp. enterica serovar typhimurium, read-out: FC
[7] = Genotoxicity in Salmonella typhimurium TA1535 harboring pSK1002 assessed as survival at 0.004 mg/ml in presence of Sprague-Dawley rat liver S9 fraction after by SOS/umu assay relative to control; type: toxicity, organism-based; conditions: salmonella enterica subsp. enterica serovar typhimurium, read-out: Survival
[8] = Genotoxicity in Salmonella typhimurium TA1535 harboring pSK1002 assessed as survival at 0.004 mg/ml in absence of Sprague-Dawley rat liver S9 fraction after by SOS/umu assay relative to control; type: toxicity, organism-based; conditions: salmonella enterica subsp. enterica serovar typhimurium, read-out: Survival
[9] = Genotoxicity in Salmonella typhimurium TA1535 harboring pSK1002 assessed as umu gene induction at 0.016 mg/ml in absence of Sprague-Dawley rat liver S9 fraction after by SOS/umu assay relative to control; type: toxicity, organism-based; conditions: salmonella enterica subsp. enterica serovar typhimurium, read-out: FC
[10] = Genotoxicity in Salmonella typhimurium TA1535 harboring pSK1002 assessed as umu gene induction at 0.031 mg/ml in presence of Sprague-Dawley rat liver S9 fraction after by SOS/umu assay relative to control; type: toxicity, organism-based; conditions: salmonella enterica subsp. enterica serovar typhimurium, read-out: FC
[11] = Genotoxicity in Salmonella typhimurium TA1535 harboring pSK1002 assessed as survival at 0.008 mg/ml in absence of Sprague-Dawley rat liver S9 fraction after by SOS/umu assay relative to control; type: toxicity, organism-based; conditions: salmonella enterica subsp. enterica serovar typhimurium, read-out: Survival
[12] = Genotoxicity in Salmonella typhimurium TA1535 harboring pSK1002 assessed as survival at 0.016 mg/ml in absence of Sprague-Dawley rat liver S9 fraction after by SOS/umu assay relative to control; type: toxicity, organism-based; conditions: salmonella enterica subsp. enterica serovar typhimurium, read-out: Survival
[13] = Genotoxicity in Salmonella typhimurium TA1535 harboring pSK1002 assessed as survival at 0.008 mg/ml in presence of Sprague-Dawley rat liver S9 fraction after by SOS/umu assay relative to control; type: toxicity, organism-based; conditions: salmonella enterica subsp. enterica serovar typhimurium, read-out: Survival
[14] = Genotoxicity in Salmonella typhimurium TA1535 harboring pSK1002 assessed as umu gene induction at 0.031 mg/ml in absence of Sprague-Dawley rat liver S9 fraction after by SOS/umu assay relative to control; type: toxicity, organism-based; conditions: salmonella enterica subsp. enterica serovar typhimurium, read-out: FC
[15] = Genotoxicity in Salmonella typhimurium TA1535 harboring pSK1002 assessed as umu gene induction at 0.001 mg/ml in presence of Sprague-Dawley rat liver S9 fraction after by SOS/umu assay relative to control; type: toxicity, organism-based; conditions: salmonella enterica subsp. enterica serovar typhimurium, read-out: FC
[16] = Cytotoxicity against human HepG2A16 cells by MTT assay; type: cell-based; conditions: HepG2A16 cells
How it was run: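 MTT viability assay on HepG2-A16 cells, giving CC50 values.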

[17] = Genotoxicity in Salmonella typhimurium TA1535 harboring pSK1002 assessed as umu gene induction at 0.001 mg/ml in absence of Sprague-Dawley rat liver S9 fraction after by SOS/umu assay relative to control; type: toxicity, organism-based; conditions: salmonella enterica subsp. enterica serovar typhimurium, read-out: FC
[18] = Genotoxicity in Salmonella typhimurium TA1535 harboring pSK1002 assessed as umu gene induction at 0.004 mg/ml in absence of Sprague-Dawley rat liver S9 fraction after by SOS/umu assay relative to control; type: toxicity, organism-based; conditions: salmonella enterica subsp. enterica serovar typhimurium, read-out: FC
[19] = Genotoxicity in Salmonella typhimurium TA1535 harboring pSK1002 assessed as survival at 0.125 mg/ml in absence of Sprague-Dawley rat liver S9 fraction after by SOS/umu assay relative to control; type: toxicity, organism-based; conditions: salmonella enterica subsp. enterica serovar typhimurium, read-out: Survival
[20] = Genotoxicity in Salmonella typhimurium TA1535 harboring pSK1002 assessed as umu gene induction at 0.008 mg/ml in absence of Sprague-Dawley rat liver S9 fraction after by SOS/umu assay relative to control; type: toxicity, organism-based; conditions: salmonella enterica subsp. enterica serovar typhimurium, read-out: FC
[21] = Genotoxicity in Salmonella typhimurium TA1535 harboring pSK1002 assessed as survival at 0.063 mg/ml in absence of Sprague-Dawley rat liver S9 fraction after by SOS/umu assay relative to control; type: toxicity, organism-based; conditions: salmonella enterica subsp. enterica serovar typhimurium, read-out: Survival
[22] = Genotoxicity in Salmonella typhimurium TA1535 harboring pSK1002 assessed as umu gene induction at 0.125 mg/ml in presence of Sprague-Dawley rat liver S9 fraction after by SOS/umu assay relative to control; type: toxicity, organism-based; conditions: salmonella enterica subsp. enterica serovar typhimurium, read-out: FC
[23] = Genotoxicity in Salmonella typhimurium TA1535 harboring pSK1002 assessed as survival at 0.001 mg/ml in presence of Sprague-Dawley rat liver S9 fraction after by SOS/umu assay relative to control; type: toxicity, organism-based; conditions: salmonella enterica subsp. enterica serovar typhimurium, read-out: Survival
[24] = Genotoxicity in Salmonella typhimurium TA1535 harboring pSK1002 assessed as survival at 0.031 mg/ml in presence of Sprague-Dawley rat liver S9 fraction after by SOS/umu assay relative to control; type: toxicity, organism-based; conditions: salmonella enterica subsp. enterica serovar typhimurium, read-out: Survival
[25] = Genotoxicity in Salmonella typhimurium TA1535 harboring pSK1002 assessed as umu gene induction at 0.063 mg/ml in absence of Sprague-Dawley rat liver S9 fraction after by SOS/umu assay relative to control; type: toxicity, organism-based; conditions: salmonella enterica subsp. enterica serovar typhimurium, read-out: FC
[26] = Genotoxicity in Salmonella typhimurium TA1535 harboring pSK1002 assessed as umu gene induction at 0.125 mg/ml in absence of Sprague-Dawley rat liver S9 fraction after by SOS/umu assay relative to control; type: toxicity, organism-based; conditions: salmonella enterica subsp. enterica serovar typhimurium, read-out: FC
[27] = Genotoxicity in Salmonella typhimurium TA1535 harboring pSK1002 assessed as survival at 0.125 mg/ml in presence of Sprague-Dawley rat liver S9 fraction after by SOS/umu assay relative to control; type: toxicity, organism-based; conditions: salmonella enterica subsp. enterica serovar typhimurium, read-out: Survival
[28] = Genotoxicity in Salmonella typhimurium TA1535 harboring pSK1002 assessed as survival at 0.016 mg/ml in presence of Sprague-Dawley rat liver S9 fraction after by SOS/umu assay relative to control; type: toxicity, organism-based; conditions: salmonella enterica subsp. enterica serovar typhimurium, read-out: Survival

| SMILES | IC50 (Plasmodium falciparum) [µM] | fold induction at 0.063 mg/ml [1] | viability at 0.031 mg/ml [2] [%] | viability at 0.063 mg/ml [3] [%] | fold induction at 0.016 mg/ml [4] | selectivity ratio [5] | fold induction at 0.004 mg/ml [6] | viability at 0.004 mg/ml [7] [%] | viability at 0.004 mg/ml [8] [%] | fold induction at 0.016 mg/ml [9] | viability at 0.008 mg/ml [11] [%] | viability at 0.016 mg/ml [12] [%] | viability at 0.008 mg/ml [13] [%] | fold induction at 0.031 mg/ml [14] | fold induction at 0.001 mg/ml [15] | CC50 [16] [µM] | fold induction at 0.001 mg/ml [17] | fold induction at 0.004 mg/ml [18] | viability at 0.125 mg/ml [19] [%] | fold induction at 0.008 mg/ml [20] | also measured |
| --- | --- | --- | --- | --- | --- | --- | --- | --- | --- | --- | --- | --- | --- | --- | --- | --- | --- | --- | --- | --- | --- |
| COc1ccccc1C1=CCN(CCC(O)c2ccc(F)cc2)CC1 (stereo not given) | 2.82 | 0.9 | 114 | 91 | 1.2 | 51 | 1.1 | 82.3 | 104 | 1 | 111 | 106 | 88.3 | 1 | 1.2 | 67 | 1 | 1.1 | 107 | 1 | fold induction at 0.031 mg/ml [10]: 1; viability at 0.063 mg/ml [21]: 101%; fold induction at 0.125 mg/ml [22]: 1; viability at 0.001 mg/ml [23]: 103%; viability at 0.031 mg/ml [24]: 81.8%; fold induction at 0.063 mg/ml [25]: 0.9; fold induction at 0.125 mg/ml [26]: 1; viability at 0.125 mg/ml [27]: 88.5%; viability at 0.016 mg/ml [28]: 78.9% |
| N#Cc1ccc(N2CCC(NCCC(O)c3ccc(F)c4ccccc34)CC2)c(Cl)c1 (stereo not given) | 0.15 | 0.2 | 42.2 | 82.8 | 0.6 | 88 | 0.5 | 169 | 32.2 | 0.6 | 33.7 | 36.8 | 35.1 | 0.5 | 0.9 | 7.95 | 1 | 1 | 79.8 | 0.8 | viability at 0.063 mg/ml [21]: 55.4%; fold induction at 0.125 mg/ml [22]: 0.1; viability at 0.001 mg/ml [23]: 154%; fold induction at 0.063 mg/ml [25]: 0.3; fold induction at 0.125 mg/ml [26]: 0.1; viability at 0.125 mg/ml [27]: 134%; viability at 0.016 mg/ml [28]: 38.5% |
| Oc1ccc(C(O)CCN2CC=C(c3ccc(F)cc3)CC2)cc1 (stereo not given) | 22.2 | 0.4 | 105 | 118 | 1.2 | 88 | 0.5 | 112 | 97.1 | 1.2 | 98.3 | 94.8 | 108 | 1.1 | 0.5 | 253 | 1.2 | 1 | 112 | 1.1 | fold induction at 0.031 mg/ml [10]: 1.8; viability at 0.063 mg/ml [21]: 123%; fold induction at 0.125 mg/ml [22]: 0.4; viability at 0.001 mg/ml [23]: 102%; viability at 0.031 mg/ml [24]: 110%; fold induction at 0.063 mg/ml [25]: 0.5; fold induction at 0.125 mg/ml [26]: 0.5; viability at 0.125 mg/ml [27]: 103%; viability at 0.016 mg/ml [28]: 120% |
